From ChEMBL document CHEMBL3132745, “Synthesis and Antimicrobial Activities of His(2-aryl)-Arg and Trp-His(2-aryl) Classes of Dipeptidomimetics” (Medchemcomm, 2014)
In brackets after ≈: the same amount, converted by molar mass. Activity calls are given as the source filed them.

Experiments:
[1] = Selectivity index, ratio of cytotoxicity against african green monkey Vero cells to IC50 for Cryptococcus neoformans ATCC 90113; format: toxicity, cell-based; conditions: read-out: Selectivity Index
Pichia kudriavzevii = experiment: Antifungal activity against Candida krusei assessed as growth inhibition; format: functional, organism-based
SK-OV-3 = experiment: Cytotoxicity against human SKOV3 cells assessed as cell viability after 48 hrs by neutral red uptake assay; format: cell-based; conditions: sk-ov-3, 48 h
Outline: (§1)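 Neutral red uptake assay on human cancer lines (SK-MEL, KB, BT-549, SK-OV-3) and noncancerous mammalian cells (VERO, LLC-PK1). Highest tested concentration was 10 µg/mL.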

[2] = Selectivity index, ratio of cytotoxicity against pig LLC-PK1 cells to IC50 for Cryptococcus neoformans ATCC 90113; format: toxicity, cell-based; conditions: read-out: Selectivity Index
Cryptococcus neoformans [3] = experiment: Ratio of amphotericin MFC to compound MFC for Cryptococcus neoformans ATCC 90113 after 70-74 hrs by CLSI method; format: functional
Staphylococcus aureus [4] = experiment: Antibacterial activity against Staphylococcus aureus ATCC 29213 assessed as growth inhibition after 16-20 hrs by CLSI method; format: functional, organism-based
[5] = Selectivity index, ratio of cytotoxicity against human SK-MEL cells to IC50 for Cryptococcus neoformans ATCC 90113; format: toxicity, cell-based; conditions: read-out: Selectivity Index
Vero = experiment: Cytotoxicity against african green monkey Vero cells assessed as cell viability after 48 hrs by neutral red uptake assay; format: cell-based; conditions: chlorocebus sabaeus; outline: as §1
Cryptococcus neoformans [6] = experiment: Ratio of amphotericin IC50 to compound IC50 for Cryptococcus neoformans ATCC 90113 after 70-74 hrs by CLSI method; format: functional
Escherichia coli = experiment: Antibacterial activity against Escherichia coli ATCC 35218 assessed as growth inhibition after 16-20 hrs by CLSI method; format: functional, organism-based
Nakaseomyces glabratus = experiment: Antifungal activity against Candida glabrata assessed as growth inhibition; format: functional, organism-based
KB = experiment: Cytotoxicity against human KB cells assessed as cell viability after 48 hrs by neutral red uptake assay; format: cell-based; outline: as §1
[7] = Selectivity index, ratio of cytotoxicity against human BT549 cells to IC50 for Cryptococcus neoformans ATCC 90113; format: toxicity, cell-based, BT-549; conditions: read-out: Selectivity Index
Cryptococcus neoformans [8] = experiment: Antifungal activity against Cryptococcus neoformans ATCC 90113 assessed as growth inhibition after 70-74 hrs by CLSI method; format: functional, organism-based; conditions: Cryptococcus neoformans, ATCC 90113; for IC50: read-out: IC50
Candida albicans = experiment: Antifungal activity against Candida albicans assessed as growth inhibition; format: functional, organism-based
Cryptococcus neoformans [9] = experiment: Ratio of amphotericin MIC to compound MIC for Cryptococcus neoformans ATCC 90113 after 70-74 hrs by CLSI method; format: functional
[10] = Selectivity index, ratio of cytotoxicity against human SKOV3 cells to IC50 for Cryptococcus neoformans ATCC 90113; format: toxicity, cell-based, SK-OV-3; conditions: read-out: Selectivity Index
Aspergillus fumigatus = experiment: Antifungal activity against Aspergillus fumigatus assessed as growth inhibition; format: functional, organism-based
LLC-PK1 = experiment: Cytotoxicity against pig LLC-PK1 cells assessed as cell viability after 48 hrs by neutral red uptake assay; format: cell-based, Sus scrofa; conditions: llc-pk1, 48 h; outline: as §1
BT-549 = experiment: Cytotoxicity against human BT549 cells assessed as cell viability after 48 hrs by neutral red uptake assay; format: cell-based; conditions: bt-549, 48 h; outline: as §1
Staphylococcus aureus [11] = experiment: Antibacterial activity against methicillin-resistant Staphylococcus aureus ATCC 33591 assessed as growth inhibition after 16-20 hrs by CLSI method; format: functional, organism-based
SK-MEL = experiment: Cytotoxicity against human SK-MEL cells assessed as cell viability after 48 hrs by neutral red uptake assay; format: cell-based; outline: as §1
[12] = Selectivity index, ratio of cytotoxicity against human KB cells to IC50 for Cryptococcus neoformans ATCC 90113; format: toxicity, cell-based; conditions: read-out: Selectivity Index

SMILES | selectivity ratio [1] | growth inhibition (GI) (Pichia kudriavzevii) | Activity (SK-OV-3) | selectivity ratio [2] | IC50 (Staphylococcus aureus [4]) | selectivity ratio [5] | Activity (Vero) | growth inhibition (GI) (Escherichia coli) | growth inhibition (GI) (Nakaseomyces glabratus) | Activity (KB) | selectivity ratio [7] | MFC (Cryptococcus neoformans [8]) | MIC (Cryptococcus neoformans [8]) | IC50 (Cryptococcus neoformans [8]) | growth inhibition (GI) (Candida albicans) | selectivity ratio [10] | growth inhibition (GI) (Aspergillus fumigatus) | Activity (LLC-PK1) | Activity (BT-549) | MBC (Staphylococcus aureus [11]) | other results
CC(C)(C)c1ccc(-c2nc(C[C@H](N)C(=O)N[C@@H](CCCNC(=N)N)C(=O)NCc3ccccc3)c[nH]2)cc1 | > 62.5 | inactive | > 10 µg/mL | > 62.5 | 15.9 µg/mL (≈ 29.8 µM) | > 62.5 | > 10 µg/mL | inactive | inactive | > 10 µg/mL | > 62.5 | 0.31 µg/mL (≈ 0.582 µM) | 0.31 µg/mL (≈ 0.582 µM) | 0.16 µg/mL (≈ 0.3 µM) | inactive | > 62.5 | inactive | > 10 µg/mL | > 10 µg/mL | inactive | Ratio (Cryptococcus neoformans [3]): >4; MBC (Staphylococcus aureus [4]): inactive; MIC (Staphylococcus aureus [4]): inactive; Ratio IC50 (Cryptococcus neoformans [6]): >4; Ratio (Cryptococcus neoformans [9]): >4; IC50 (Staphylococcus aureus [11]): Not Active; MIC (Staphylococcus aureus [11]): inactive; Activity (SK-MEL): > 10 µg/mL; selectivity ratio [12]: > 62.5
CC(C)(C)OC(=O)N[C@@H](Cc1c[nH]c(-c2cccc3ccccc23)n1)C(=O)N[C@@H](CCCNC(=N)N)C(=O)NCc1ccccc1 | > 3.6 | inactive | > 10 µg/mL | > 3.6 | 16.4 µg/mL (≈ 26.1 µM) | > 3.6 | > 10 µg/mL | inactive | inactive | > 10 µg/mL | > 3.6 | 5 µg/mL (≈ 7.98 µM) | 5 µg/mL (≈ 7.98 µM) | 2.79 µg/mL (≈ 4.45 µM) | inactive | > 3.6 | inactive | > 10 µg/mL | > 10 µg/mL | inactive | MIC (Staphylococcus aureus [11]; Staphylococcus aureus, ATCC 33591): 20 µg/mL (≈ 31.9 µM); IC50 (Staphylococcus aureus [11]; Staphylococcus aureus, ATCC 33591, read-out: IC50): 13.2 µg/mL (≈ 21.1 µM); Activity (SK-MEL): > 10 µg/mL; selectivity ratio [12]: > 3.6
